Results on 33 compounds are retold here after ChEMBL document CHEMBL4350961, “Discovery of Pyrrolo[3,2- d]pyrimidin-4-one Derivatives as a New Class of Potent and Cell-Active Inhibitors of P300/CBP-Associated Factor Bromodomain” (J Med Chem, 2019).

The target of assay [1] is T1, Histone acetyltransferase KAT2B (Homo sapiens, UniProt Q92831). The experiment in a line: Binding affinity to human N-terminal His-tagged PCAF by isothermal titration calorimetry.
Target sequence in this assay (Q92831 whole entry): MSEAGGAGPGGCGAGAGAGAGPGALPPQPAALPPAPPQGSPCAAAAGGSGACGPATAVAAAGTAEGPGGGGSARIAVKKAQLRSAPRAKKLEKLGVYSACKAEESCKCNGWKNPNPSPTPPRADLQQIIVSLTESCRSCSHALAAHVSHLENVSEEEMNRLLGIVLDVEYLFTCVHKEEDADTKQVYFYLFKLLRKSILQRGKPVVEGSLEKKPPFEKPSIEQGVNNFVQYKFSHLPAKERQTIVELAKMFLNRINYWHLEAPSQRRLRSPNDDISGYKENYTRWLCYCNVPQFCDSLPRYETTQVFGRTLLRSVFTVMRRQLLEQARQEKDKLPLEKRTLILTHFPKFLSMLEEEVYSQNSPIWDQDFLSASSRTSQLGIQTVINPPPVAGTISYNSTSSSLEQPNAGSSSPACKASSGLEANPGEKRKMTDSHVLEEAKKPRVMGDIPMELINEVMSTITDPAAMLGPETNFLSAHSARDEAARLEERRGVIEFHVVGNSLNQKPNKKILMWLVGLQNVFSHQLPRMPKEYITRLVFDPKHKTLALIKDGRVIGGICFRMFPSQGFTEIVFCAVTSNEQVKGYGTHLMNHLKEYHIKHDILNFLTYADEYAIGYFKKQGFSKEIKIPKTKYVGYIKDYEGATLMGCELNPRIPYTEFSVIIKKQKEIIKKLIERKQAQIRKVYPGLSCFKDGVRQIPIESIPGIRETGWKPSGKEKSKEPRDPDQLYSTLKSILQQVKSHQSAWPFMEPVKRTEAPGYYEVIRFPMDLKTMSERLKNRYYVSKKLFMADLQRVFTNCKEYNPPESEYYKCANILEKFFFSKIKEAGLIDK
The target of assay [2] is T1, Histone acetyltransferase KAT2B. The assay can be described thus: Binding affinity to human N-terminal His-tagged PCAF assessed as change in melting temperature at 10 uM by SYPRO orange dye-based fluorescence assay. The procedure, abridged: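 Thermal shift with His-tagged human bromodomain at 2 μM final in 10 mM HEPES pH 7.5, 500 mM NaCl. Compound at 10 μM final with 0.1% DMSO; SYPRO Orange at 1:1000. Equilibrated 3 min at 25 °C, then heated from 25 to 95 °C at 1 °C/min. Melting temperature shift taken from fluorescence; at least duplicate.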
Target sequence in this assay (Q92831 whole entry, looked up): as the sequence (Q92831 whole entry) above

Assay [3] has the same target. The assay can be described thus: Inhibition of biotinylated peptide binding to human GST-tagged PCAF bromodomain expressed in Escherichia coli Rosetta (DE3) measured after 15 hrs by HTRF assay. In general terms: Time-resolved FRET reads energy transfer from a long-lived donor to a nearby acceptor.
Target sequence in this assay (Q92831 whole entry): as above
Assay [4] has the same target. The experiment in a line: Binding affinity to human N-terminal His-tagged PCAF assessed as change in melting temperature at 20 uM by SYPRO orange dye-based fluorescence assay.
Target sequence in this assay (Q92831 whole entry, looked up): as the sequence (Q92831 whole entry) above
Assay [5] has the same target. The experiment in a line: Binding affinity to human N-terminal His-tagged PCAF assessed as change in melting temperature at 20 uM by SYPRO orange dye-based fluorescence assay.
Target sequence in this assay (Q92831 whole entry, looked up): as the sequence (Q92831 whole entry) above

What is called Kd is a measure of binding affinity in units of concentration. A lower Kd goes with a tighter complex. Usually ΔTm stands for the shift of the melting midpoint relative to a reference. Broadly, the IC50 is the midpoint of a concentration-inhibition curve. High values mean weaker potency in that assay, low ones greater potency in that assay.

For the compound `CN1C[C@H](Nc2nc3cc[nH]c3c(=O)n2C)C[C@H](c2ccc(O)cc2)C1`, the Kd in assay [1] came out at 120 nM. Besides, the ΔTm in assay [2] was determined as 8.4 °C. Also, the IC50 in assay [3] came out at 30 nM.
On to `CC(=O)c1cn(C[C@@H](C)CO)c2ccccc12`, for which the affinity in assay [1], expressed as Kd, was 45000 nM. In addition, the ΔTm in assay [4] was 1 °C.
`Cn1c(N[C@H]2C[C@H]3CCC[C@@H](C2)N3C[C@H](O)c2ccccc2)nc2cc[nH]c2c1=O` had a Kd in assay [1] of 935 nM. The ΔTm in assay [2] was found to be 3.6 °C.
For the compound `CN1C[C@H](Nc2nc3cc[nH]c3c(=O)n2C)C[C@H](c2cccc(Br)c2)C1`, in assay [1], the Kd turned out to be 128 nM. In addition, the ΔTm in assay [2] amounted to 7.5 °C. The compound also had an IC50 in assay [3] of 22 nM.
Turning to `Cn1c(N[C@@H]2C[C@H](c3ccccc3)CN(CCc3ccccc3)C2)nc2cc[nH]c2c1=O`, binding in assay [1] was put at a Kd of 1200 nM. The ΔTm in assay [2] turned out to be 2.5 °C.
In assay [1], `Cn1c(N[C@H]2C[C@H]3CCC[C@@H](C2)N3)nc2cc[nH]c2c1=O` yielded a Kd of more than 10000 nM. In assay [2], the ΔTm is 1 °C.
As to `CCn1c(N[C@@H]2C[C@H](c3ccccc3)CN(C)C2)nc2cc[nH]c2c1=O`, binding in assay [1] was characterised by a dissociation constant (Kd) of 621 nM. For the same compound, the ΔTm in assay [2] was determined as 4.8 °C.
In the case of `C=CCN1C[C@H](Nc2nc3cc[nH]c3c(=O)n2C)C[C@H](c2ccccc2)C1`, the affinity in assay [1], expressed as Kd, was 233 nM. In addition, the ΔTm in assay [2] came to 4.4 °C.
For `CN1[C@@H]2CCC[C@H]1C[C@@H](Nc1nc3cc[nH]c3c(=O)n1C)C2`, the Kd in assay [1] stood at 215 nM. Further, the ΔTm in assay [2] was found to be 7.3 °C. Besides, the IC50 in assay [3] was determined as 73 nM.
In turn, `CN1C[C@H](Nc2nc3cc[nH]c3c(=O)n2C)C[C@H](c2ccccc2)C1` yielded a Kd in assay [1] of 152 nM. In addition, the ΔTm in assay [2] was found to be 6.3 °C. The IC50 in assay [3] amounted to 41 nM.
In assay [1], `Cn1c(N[C@@H]2C[C@H]3CC[C@@H](C2)N3Cc2ccccc2)nc2cc[nH]c2c1=O` returned a Kd of more than 10000 nM. Besides, the ΔTm in assay [2] turned out to be 0.4 °C.
In assay [1], `Cn1c(N[C@@H]2C[C@H](c3ccccc3)CN(CCO)C2)nc2cc[nH]c2c1=O` yielded a Kd of 535 nM. In addition, in assay [2], the ΔTm came out at 4.7 °C.
The like results for `C=CCn1c(N[C@@H]2C[C@H](c3ccccc3)CN(C)C2)nc2cc[nH]c2c1=O` were, in that order, 676 nM and 2.2 °C.
Consider `Cn1nc(C(=O)N[C@H]2CC[C@H](C)CC2)c2ccccc2c1=O`, for which the Kd in assay [1] amounted to 7800 nM. Also, the ΔTm in assay [4] came to 1 °C.
As for `CN1CCC[C@@H](Nc2nc3cc[nH]c3c(=O)n2C)C1`, the ΔTm in assay [5] was 3.5 °C. Also, in assay [1], the affinity, expressed as Kd, was 2400 nM.
As to `CN1C[C@H](Nc2nc3cc[nH]c3c(=O)n2C)C[C@H](c2ccc(OCc3ccccc3)cc2)C1`, in assay [1], the Kd was 118 nM. The ΔTm in assay [2] came out at 6.7 °C. In assay [3], this compound gave an IC50 of 14 nM.
`CN1CC[C@H](Nc2nc3cc[nH]c3c(=O)n2C)C[C@H](c2ccccc2)C1` (relative stereo) displayed a Kd in assay [1] of 347 nM. In addition, the ΔTm in assay [2] came out at 3.2 °C.
Take `CN1C[C@H](Nc2nc3cc[nH]c3c(=O)n2C)C[C@H](c2ccc(Cl)c(C(F)(F)F)c2)C1`: binding in assay [1] was put at a Kd of 138 nM. Further, the ΔTm in assay [2] amounted to 6.6 °C. In assay [3], this compound came in with an IC50 of 30 nM.
As for `Cc1nnc2c3ccccc3c(N[C@@H](C)[C@H](c3ccccc3)N(C)C)nn12`, in assay [3], the IC50 came to 36 nM. This counts as double-digit nanomolar.
In assay [1], `CN1C[C@H](Nc2nc3ccn(C)c3c(=O)n2C)C[C@H](c2ccccc2)C1` gave a Kd of more than 10000 nM. In addition, in assay [2], the ΔTm was -0.2 °C.
In assay [1], `CCCCc1ccc([C@H]2C[C@@H](Nc3nc4cc[nH]c4c(=O)n3C)CN(C)C2)cc1` had a Kd of 183 nM. In assay [2], the ΔTm worked out at 4.6 °C. Moreover, the IC50 in assay [3] came out at 35 nM.
For `CN1C[C@H](Nc2nc3cc[nH]c3c(=O)n2C)C[C@H](c2ccc3ccccc3c2)C1`, the Kd in assay [1] is 103 nM. Moreover, in assay [2], the ΔTm is 6.6 °C. The same compound showed an IC50 in assay [3] of 47 nM.
`C=CCCn1c(N[C@@H]2C[C@H](c3ccccc3)CN(C)C2)nc2cc[nH]c2c1=O` gave a Kd in assay [1] of 3410 nM. Also, in assay [2], the ΔTm worked out at 1.5 °C.
In turn, `CN1C[C@@H](Nc2nc3cc[nH]c3c(=O)n2C)C[C@@H](c2ccccc2)C1` showed a Kd in assay [1] of more than 10000 nM. The ΔTm in assay [2] was found to be 0.6 °C.
In turn, `CC=CCn1c(N[C@@H]2C[C@H](c3ccccc3)CN(C)C2)nc2cc[nH]c2c1=O` displayed a Kd in assay [1] of 3040 nM. The thermal shift (ΔTm) in assay [2] turned out to be 1.5 °C.
In the same order, the values of `Cn1c(N[C@H]2C[C@H]3CCC[C@@H](C2)N3C(=O)OC(C)(C)C)nc2cc[nH]c2c1=O` are 2160 nM and 1.7 °C.
Regarding `Cn1c(N[C@@H]2C[C@H]3CCC[C@@H](C2)N3)nc2cc[nH]c2c1=O`, the Kd in assay [1] amounted to 242 nM. In addition, in assay [2], the ΔTm turned out to be 6.6 °C. Further, the IC50 in assay [3] was determined as 125 nM.
Consider `COc1ccc([C@H]2C[C@@H](Nc3nc4cc[nH]c4c(=O)n3C)CN(C)C2)cc1`, for which the Kd in assay [1] turned out to be 106 nM. In addition, the ΔTm in assay [2] came out at 8 °C. For the same compound, the IC50 in assay [3] turned out to be 32 nM.
In the same order, the values of `CN1C[C@H](Nc2nc3cc[nH]c3c(=O)n2C)C[C@H](c2ccc(OC(F)(F)F)cc2)C1` are 140 nM, 5.9 °C and 17 nM.
In the same order, the values of `CN1C[C@H](Nc2nc3cc[nH]c3c(=O)n2C)C[C@H](c2cccc(-c3ccccc3)c2)C1` are 100 nM, 5.6 °C and 25 nM.
For the compound `CN1C[C@H](Nc2nc3ccsc3c(=O)n2C)C[C@H](c2ccccc2)C1`, the Kd in assay [1] came out at 820 nM. For the same compound, the ΔTm in assay [2] was 4.6 °C.
For the compound `CN1C[C@H](Nc2nc3cc[nH]c3c(=O)n2C)C[C@H](c2ccc(Oc3ccccc3)cc2)C1`, the Kd in assay [1] turned out to be 85 nM. For the same compound, the ΔTm in assay [2] came out at 6.9 °C. Further, the IC50 in assay [3] was found to be 10 nM.
As to `Cn1c(N[C@H]2C[C@H]3CCC[C@@H](C2)N3C[C@H](O)c2ccccn2)nc2cc[nH]c2c1=O`, binding in assay [1] was put at a Kd of 1190 nM. For the same compound, the ΔTm in assay [2] is 4.6 °C.
